# HEK293 NFkB inh: inhibitors of the PMA/ionomycin-induced NF-kB reporter in HEK293 cells. hit rate 0.21% among 62,000. HEK-293 NF-kB luciferase reporter, luminescence. inhibition, % at 3 µM. AID 465;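 active = inhibition above the mean of all tested compounds plus 3 SD, cut at about 40% in these data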;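 note: 0% = stimulated DMSO wells and 100% = 10 µM reference inhibitor 5653914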
#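 System: NF-kB luciferase reporter HEK-293 cells | Replication: Single test | Control set: DMSO vs reference inhibitor | Evaluation: % inhibition | Schedule: 1 h pretreatment, 16 h stimulation, 37 °C | Probe or stimulus: PMA with ionomycin | Compound dosing: One dose, 3 µM | Detection: Luciferase luminescence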
# MT1-MMP txn act: activates MT1-MMP transcription; HT1080 MT1-MMP promoter luciferase reporter, luminescence, overnight; active compounds read high; activation factor at 10 µM; hit rate 0.16% among 86,000; AID 750;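 active = activation factor of at least 2 for MT1-MMP transcription at 10 µM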
# Jurkat viability: cytotoxicity toward Jurkat cells. Jurkat E6.1 viability, ATP luminescence, 48 h. inhibition, % at 4 µM. hit rate 1.2% among 56,000;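 active = inhibition above the mean inhibition of all tested compounds plus 3 SD, cut at about 28% in these data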
# RORa activator: activators of human nuclear receptor RORA. P35398. CHO-K1 Gal4-RORA LBD luciferase reporter, luminescence; percent increase over mock-subtracted basal signal. activation, % at 10 µM. hit rate 1.5% among 65,000. AID 560;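 active = activation above the mean of all tested compounds plus 3 SD, cut at about 49% in these data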;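 note: 0% = DMSO-treated RORA cells and 100% = added signal equal to DMSO minus mock-transfected cells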
# Target sequence (P35398 whole entry, looked up, the tested form may be a part): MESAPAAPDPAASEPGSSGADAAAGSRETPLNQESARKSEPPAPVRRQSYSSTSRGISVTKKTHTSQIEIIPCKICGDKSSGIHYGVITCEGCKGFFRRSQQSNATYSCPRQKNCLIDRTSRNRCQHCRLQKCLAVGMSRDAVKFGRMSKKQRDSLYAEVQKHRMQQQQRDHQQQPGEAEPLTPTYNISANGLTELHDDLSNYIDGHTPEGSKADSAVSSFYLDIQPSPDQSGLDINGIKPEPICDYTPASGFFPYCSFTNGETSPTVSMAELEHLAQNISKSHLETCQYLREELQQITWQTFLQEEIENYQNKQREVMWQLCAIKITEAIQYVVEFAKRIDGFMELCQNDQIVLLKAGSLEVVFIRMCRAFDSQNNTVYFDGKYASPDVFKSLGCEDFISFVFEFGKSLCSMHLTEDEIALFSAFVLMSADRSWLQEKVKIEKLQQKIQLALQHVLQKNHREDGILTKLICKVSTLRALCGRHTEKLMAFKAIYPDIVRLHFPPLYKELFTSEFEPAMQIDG
# SF1 activator: activators of human nuclear receptor SF-1. activation, % at 10 µM. CHO-K1 Gal4-SF-1 LBD luciferase reporter; % increase over DMSO SF-1-specific signal. hit rate 1.9% among 65,000. Q13285;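 active = activation above the mean activation of all tested compounds plus 3 SD, cut at about 50% in these data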
#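 Assay system: CHO-K1 cells co-transfected with Gal4 DBD–human SF-1 LBD, 5xGal4 luciferase reporter / Input: 4,000 cells per well / Incubation: 20 h compound exposure at 37 °C after 1 h cell settling / Detection: SteadyLite luciferase luminescence / Control set: DMSO negative control and −SF1 background wells / Replication: one test per compound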
# Starred values were filed as active, the others as inactive; . = no result shown. An excerpt weighted towards active compounds, which were near 2.9% of everything screened.
SMILES,HEK293 NFkB inh,MT1-MMP txn act,Jurkat viability,RORa activator,SF1 activator
c1cn2cc(CSC3CCCCC3)nc2s1,-20,1.4,4,30,60*
COc1ccc(-c2nc(-c3cccc(C)c3)no2)cc1OC,-14,1.5,4,61*,59*
O=C(Nc1cnc2ccccc2c1)c1cccnc1,-9,1,-8,58*,75*
CC(C)c1cc(Nc2cccc(O)c2)cc(C(C)C)c1O,12,1.5,-4,8,2
COC(=O)c1ccsc1NC(=O)CN1C(=O)CCC1=O,13,1,8,9,-10
Cn1c(C(=O)OCC(=O)NCCc2ccccc2)cc2sccc21,-1,0.9,-7,-2,5
O=C(CCCN1CCOCC1)c1ccc2c(c1)OCCO2,-18,1.5,6,29,56*
Cc1cccc(NCc2nc3ccccc3n2Cc2ccccc2)c1,.,1.4,.,.,.
O=C(Nc1ccc(N2CCCCC2)cc1)c1cncc(Br)c1,-20,1.8,6,78*,8
COCCCn1c(SCC(=O)N2CCCC(C)C2)nnc1-c1ccco1 (centres undefined),15,1,3,-5,6
CCc1cc2c(=O)n(Cc3ccco3)c(SCc3c(C)noc3C)nc2s1,22,.,88*,-2,-7
CCc1ccc(NC(=O)Nc2cccs2)cc1,-34,1.4,1,-21,-2
CCN(CC)C(=O)CCCOc1ccc(Cl)cc1Cl,-4,1.4,3,54*,11
Cc1sc2ncnc(N3CCN(c4ncccn4)CC3)c2c1C,14,1.6,8,-16,-14
COc1cccc(C2=NOC(C(=O)NCc3ccc(F)cc3)C2)c1 (centres undefined),-2,1.2,-5,-4,8
Cc1cnc(C(=O)Nc2cccc3cccnc23)cn1,2,0.9,84*,-27,-61
COCCN(C(=O)CCC(=O)Nc1cccnc1)C(C(=O)NC1CCCCC1)c1ccccc1 (centres undefined),29,1.2,-2,-7,-3
Cn1c2ccccc2c2cnn(CC(=O)N3CCN(c4ncccn4)CC3)c(=O)c21,16,.,9,-1,9
O=C(Nc1nc(-c2ccc3c(c2)OCCO3)cs1)c1ccc(S(=O)(=O)N2CCCCC2)cc1,34,1.1,72*,2,-6
O=C(CSc1ncnc2c1oc1ccccc12)NCc1ccco1,16,1.3,3,11,5
O=C(OCc1nc2ccccc2s1)c1cccs1,-17,1.5,3,53*,50*
COc1ccc(OC)c(NC(=O)C23CCC(C)(C(=O)C2)C3(C)C)c1 (centres undefined),18,1.3,1,2,1
Cc1nn(C)cc1C=NCCOCc1ccccc1,.,1.1,.,.,.
COc1ccc(OCc2cccc(C(=O)O)c2)cc1,94*,0,12,-94,-94
FC(F)(F)Oc1ccc(Nc2nc3ccccc3o2)cc1,-21,2.2*,-1,71*,39
SMILES,HEK293 NFkB inh,MT1-MMP txn act,Jurkat viability,RORa activator,SF1 activator
O=C(Nc1ccccc1)N(C1=NCCC1)c1ccc(OC(F)F)cc1,14,1.2,1,27,-16
Cc1c(-n2c(SCC(=O)O)nnc2-c2ccccc2Cl)c(=O)n(-c2ccccc2)n1C,4,1,3,11,-18
CCOc1ccc(-n2c(N)c(C(=O)NCc3ccco3)sc2=S)cc1,.,1.1,.,.,.
O=C(NCC(c1cccs1)N1CCOCC1)c1ccc(Cl)s1 (centres undefined),13,0.3,95*,-8,-26
O=C(Cn1cnc2sc(-c3ccccc3)cc2c1=O)NCc1ccco1,7,1,42*,36,38
CCOC(=O)c1ccccc1NC(=O)Cn1c(-c2nonc2N)nc2ccccc21,47*,0.7,98*,-21,-47
C/C(=N\O)c1ccc2c3c([nH]c2c1)CCCC3,-4,1.3,7,54*,64*
Cc1csc2nc(CSc3nc4ccccc4o3)cn12,.,1.7,.,-5,61*
COC(=O)c1ccc(C(NC(=O)OCc2ccccc2)/C(=C/[C@@H](C)C(=O)Nc2ccccc2)c2cccnc2)cc1 (some centres undefined),.,1.3,.,.,.
COc1ccc(-c2cn3c(C)c(C(=O)NC(C)(C)C)sc3n2)cc1,-19,1.8,-8,56*,48
CCOc1cc(C(=O)Nc2cnccn2)cc(OCC)c1OCC,0,1,51*,29,20
c1coc(CNc2ncnc3sc4c(c23)CCCCC4)c1,5,1.2,1,-9,7
CS(=O)(=O)N1CCc2cc(-c3csc(NC(=O)Cc4cccs4)n3)ccc21,16,1.1,70*,0,2
COC(=O)c1ccccc1NC(=O)C1CCN(C(=O)c2cc(OC)c(OC)c(OC)c2)CC1,15,1,.,8,3
Cc1nc2c(cnn2-c2ccc(Cl)cc2)c(=O)n1-c1ccc2c(c1)OCCO2,22,1,-2,-2,2
COc1cccc(C2NC(=O)NC(C)=C2C(=O)OCCSC)c1OC (centres undefined),11,1.1,-2,3,-9
O=C(c1ccco1)c1nnn(Cc2ccccc2)c1-c1ccccc1,0,1,0,2,-8
O=C(/C=C/c1ccccc1)N1CCN(Cc2nc3ccccc3c(=O)[nH]2)CC1,.,1.1,.,.,.
CCOC(=O)C1(Nc2nccs2)Sc2ccccc2NC1=O (centres undefined),26,1.2,83*,34,6
CCOC(=O)c1c(C)oc2ccc(OCc3cc(C(=O)OC)oc3C)cc12,.,1.3,.,.,.
Cc1cc(C(=O)COc2ncnc3sccc23)c(C)n1C1CC1,7,1.5,9,34,11
O=C(O)c1ccccc1COc1ccccc1Cl,29,1.1,6,-13,-11
CC(C)CC(=O)Nc1ccc(-c2cn3ccsc3n2)cc1,-23,0.6,6,52*,52*
CCS(=O)(=O)c1ccc2oc(Nc3ccccc3C)nc2c1,-32,1.4,8,30,66*
COC(=O)[C@@]1(Cc2ccccc2)[C@H]2c3cc(C(=O)N(C)C)n(CCN4CCNC4=O)c3C[C@H]2CN1C(=O)c1ccccc1,.,1.7,.,.,.
SMILES,HEK293 NFkB inh,MT1-MMP txn act,Jurkat viability,RORa activator,SF1 activator
CCN(CC)S(=O)(=O)c1cccc(C(=O)Nc2nc3cc4c(cc3s2)OCCO4)c1,6,1.3,36*,8,25
CCCn1c(C)cc(C(=O)COc2ncnc3sccc23)c1C,-12,1,0,7,53*
CCC(C)c1ccc(NC(=O)c2cccnc2)cc1 (centres undefined),-18,1.5,-2,93*,112*
Cc1c(C(=O)Nc2ccccn2)oc2ccccc12,-32,1,2,40,69*
Cn1cnc2cc(NC(=O)c3ccc(Cl)cc3)ccc21,-18,1.4,6,79*,67*
O=C(Nc1ccc(N2CCOCC2)cc1)c1cccc(S(=O)(=O)N2CCC(Cc3ccccc3)CC2)c1,.,0.9,.,.,.
CCCc1c(C)c2c(C)[nH]nc2oc1=O,.,1.1,.,.,.
CCC/C=C(\CCC)C(NC(=O)c1ccc(C(F)(F)F)cc1)c1ccc(C(F)(F)F)cc1 (centres undefined),.,1.1,.,.,.
COc1ccc(NC(=O)c2ccccc2NC(=O)COc2ccccc2)cc1,.,1,.,.,.

# Compound activity as filed in PubChem BioAssay.
